HePTP inhibitor = inhibitors of human HePTP phosphatase, primary screen, biochemical, absorbance, leukemia target; Tyrosine-protein phosphatase non-receptor type 7 (Homo sapiens), P35236; recombinant HePTP phosphatase activity, OD absorbance; inhibition, % at 20 µM; hit rate 0.64% among 110,000; AID 521, 2006; in the data active = inhibition above about 50%;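 note: plate controls were vehicle for no effect and reference inhibitor for full effect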
Target sequence (P35236 whole entry, looked up): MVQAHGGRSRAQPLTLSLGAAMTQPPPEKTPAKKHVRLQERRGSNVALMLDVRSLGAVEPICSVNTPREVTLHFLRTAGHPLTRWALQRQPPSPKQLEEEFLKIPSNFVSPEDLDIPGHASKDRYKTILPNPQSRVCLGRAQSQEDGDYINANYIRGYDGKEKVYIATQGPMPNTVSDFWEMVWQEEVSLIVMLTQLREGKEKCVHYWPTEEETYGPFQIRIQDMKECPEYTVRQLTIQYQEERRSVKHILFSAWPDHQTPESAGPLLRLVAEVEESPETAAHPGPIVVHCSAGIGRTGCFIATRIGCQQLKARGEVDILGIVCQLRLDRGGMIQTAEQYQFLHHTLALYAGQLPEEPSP
Ecoli tolC = growth inhibitors of E. coli tolC mutant, primary screen, strain BW25113 ΔtolC::kan, 384-well; growth inhibition, % at 10 µM (by protocol); hit rate 2.2% among 65,000; AID 573, 2007; OD615;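 active = growth inhibition at or above a cutoff equal to the mean over every tested compound plus 3 SD, cut at about 60% in these data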;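 note: growth measured after 20 h incubation at 37 °C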
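Assay system: tolC-deleted E. coli BW25113. Medium: kanamycin-containing LB broth (50 µg/mL). Dosing: 10 µM final, single dose. Timing: bacterial growth with compound for 20 h at 37 °C. Detection: A615 absorbance measurement. Read-out basis: growth inhibition in percent.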
PostGolgi yeast = phenotypic screen on post-Golgi transport, primary screen; inhibition, % at 10 µM; post-Golgi transport phenotypic cell assay; hit rate 0.9% among 98,000;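 note: yeast cells grown in 1536-well plates; yeast grown about 18 h at 30C before absorbance read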
Ecoli WT expand = growth inhibitors of wild-type E. coli, primary screen, strain BW25113, expanded library, OD600; OD600 absorbance; growth inhibition, % at 100 µM; hit rate 0.15% among 98,000; AID 710, 2007;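 active = growth inhibition above about 50% at one test dose, limit read from the data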;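 note: growth measured after 20 h incubation at 37 °C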
PostGolgi ctrl = growth inhibition of yeast control strain, primary screen, counter-screen for post-Golgi transport modulator project; efflux-deficient yeast background strain, growth absorbance A615, 16 h; inhibition, % at 10 µM; hit rate 5% among 98,000; AID 738, 2007
PLAP act = PLAP enzyme activators, biochemical, luminescence, HTS; Alkaline phosphatase, placental type (Homo sapiens), P05187; purified PLAP enzyme, luminescent substrate read-out; stronger effect = higher value; activation fold at 20 µM; hit rate 1.2% among 96,000; AID 696, 2007; in the data active = activation fold above about 2
* = called active by the depositor. A selection: hits, their analogues and other compounds. The true share with any hit is near 5.4%. Cut-off read from the data, not from the text of the source, unless noted: active = inhibition above about 30%; inactive = the rest.

What do the screens show for `c1ccc(-c2n[nH]c(C3COc4ccccc4O3)c2-c2nc3ccccc3[nH]2)cc1` (stereo not given)?
HePTP inhibitor: -13

What do the screens show for `COc1ccc(-c2nc(C#N)c(N3CCc4ccccc4C3)o2)cc1OC`?
PostGolgi yeast: 5; Ecoli WT expand: -8; PostGolgi ctrl: 33*; PLAP act: 1.1

What do the screens show for `Cc1ccccc1COc1ccc(/C(O)=C2/C(=O)C(=O)N(CCCn3ccnc3)C2c2ccco2)cc1` (stereo not given)?
HePTP inhibitor: 5; Ecoli tolC: 6; PLAP act: 2.6*

What do the screens show for `CCC(C)(C)n1nnnc1C(c1ccncc1)N1CCC(Cc2ccccc2)CC1` (stereo not given)?
PostGolgi yeast: 2; Ecoli WT expand: -3; PostGolgi ctrl: 14; PLAP act: 1.7

What do the screens show for `CCOc1ccccc1C(=O)Nc1cc(C(F)(F)F)ccc1Cl`?
HePTP inhibitor: 2

Results for O=C(Cc1cccs1)Nc1nc2c(s1)CCCC2 ?
HePTP inhibitor: 4; Ecoli tolC: 49; PostGolgi yeast: 35*; Ecoli WT expand: 16; PostGolgi ctrl: -3; PLAP act: 0.9

Results for CCOc1ccc(NC(=O)N2CCC(c3ccc(C)cc3)C2)cc1 (stereo not given) ?
PostGolgi yeast: -24; Ecoli WT expand: -1; PostGolgi ctrl: 36*; PLAP act: 0.9

What do the screens show for `O=C(/C=C/c1ccc(F)cc1)N1CCN(c2cccc(Cl)c2)CC1`?
HePTP inhibitor: 104*

Results for c1ccc2[nH]c(SCc3ccc(-c4nnco4)cc3)nc2c1 ?
HePTP inhibitor: 8; Ecoli tolC: 6; PostGolgi yeast: -1; Ecoli WT expand: 10; PostGolgi ctrl: -8; PLAP act: 2*

How did COc1cc(OC)cc(C(=O)N2CCN(c3ccccc3)CC2)c1 do in these assays?
HePTP inhibitor: 2

How did CC(C)NC(=O)c1ccc2c(c1)nnn2C do in these assays?
HePTP inhibitor: 8; Ecoli tolC: -11; PostGolgi yeast: 1; Ecoli WT expand: 5; PostGolgi ctrl: 45*; PLAP act: 0.9

Results for Cn1cccc1CNC(=O)Nc1ccc(Cl)cc1 ?
HePTP inhibitor: -10; Ecoli tolC: 14; PostGolgi yeast: 14; Ecoli WT expand: 8; PostGolgi ctrl: 38*; PLAP act: 1

How did NS(=O)(=O)c1ccc(-c2ccc(/C=c3/sc4nc5ccccc5n4c3=O)o2)cc1 do in these assays?
HePTP inhibitor: 21

How did COc1cccc(-c2nnc(NC(=O)c3ccccc3Br)o2)c1 do in these assays?
HePTP inhibitor: 9; Ecoli tolC: 72*

Results for CCOc1ccc(Nc2nc(N3CCCCC3)nc(N3CCCCC3)n2)cc1 ?
PostGolgi yeast: 26; Ecoli WT expand: -13; PostGolgi ctrl: 4; PLAP act: 0.9

Results for O=C(c1cc(-c2cccc(O)c2)on1)N1CCN(C(c2ccccc2)c2ccccc2)CC1 ?
HePTP inhibitor: 4; Ecoli tolC: 28; PostGolgi yeast: -1; Ecoli WT expand: -2; PostGolgi ctrl: -9; PLAP act: 1.4

How did COC(=O)c1cccc(Nc2nc3ccccc3nc2C)c1 do in these assays?
HePTP inhibitor: 8; Ecoli tolC: 3; PostGolgi yeast: 16; Ecoli WT expand: -6; PostGolgi ctrl: 53*; PLAP act: 1

Results for CC1CCN(S(=O)(=O)c2ccc(NC(=O)c3cccs3)cc2)CC1 ?
HePTP inhibitor: 9; Ecoli tolC: 13; PostGolgi yeast: -5; Ecoli WT expand: -7; PostGolgi ctrl: 26; PLAP act: 1

Results for CCn1c(-c2cc3ccccc3cc2O)n[nH]c1=S ?
PostGolgi yeast: 1; Ecoli WT expand: -2; PostGolgi ctrl: 20; PLAP act: 2.9*

Results for Cc1cc(N2CCCCC2)nc2ccc(NC(=O)CCC(=O)NCCC(C)C)cc12 ?
PostGolgi yeast: 0; Ecoli WT expand: 2; PostGolgi ctrl: 9; PLAP act: 2.2*

Results for CCOC(=O)c1c(CN(C)C)n(-c2ccccc2)c2ccc(OC(C)=O)cc12 ?
HePTP inhibitor: 2

How did O=C(COc1ccc(Cl)cc1Cl)NNC(=S)Nc1ccc(F)cc1 do in these assays?
PostGolgi yeast: 4; Ecoli WT expand: 5; PostGolgi ctrl: 38*; PLAP act: 1.1

Results for CCn1c(SCC(=O)NN)nc2ccccc21 ?
HePTP inhibitor: -15

How did Cc1sc(NC(=O)c2cccc([N+](=O)[O-])c2)c(C(N)=O)c1C do in these assays?
HePTP inhibitor: 15

Results for COc1ccc(N2C(=O)CSC2c2ccc3c(c2)OCO3)cc1 (stereo not given) ?
HePTP inhibitor: 11; Ecoli tolC: -7; PostGolgi yeast: 9; Ecoli WT expand: 4; PostGolgi ctrl: 10; PLAP act: 0.9

What do the screens show for `O=C1CC(Sc2nnc(-c3ccccc3O)o2)C(=O)N1c1ccccc1` (stereo not given)?
HePTP inhibitor: -1; Ecoli tolC: 6; PostGolgi yeast: 2; Ecoli WT expand: -2; PostGolgi ctrl: 12; PLAP act: 1

What do the screens show for `O=C(/C=C/c1ccc(F)cc1)Nc1ccc(F)c([N+](=O)[O-])c1`?
HePTP inhibitor: 13

What do the screens show for `Clc1cccc(CSc2nc3ccncc3[nH]2)c1`?
PostGolgi yeast: -9; Ecoli WT expand: 13; PostGolgi ctrl: 13; PLAP act: 2.4*

How did FC(F)(F)c1cc(C(F)(F)F)c2ccc(N3CCN(c4ccc(Cl)cc4)CC3)nc2n1 do in these assays?
PostGolgi yeast: 16; Ecoli WT expand: -16; PostGolgi ctrl: 21; PLAP act: 0.9

Results for Cc1ccc(N(CC(=O)N2CCOCC2)S(=O)(=O)c2ccc(F)cc2)cc1 ?
HePTP inhibitor: -7

How did Cc1ccc(-c2csc3ncnc(SCC(=O)NCc4ccc5c(c4)OCO5)c23)cc1 do in these assays?
PostGolgi yeast: 4; Ecoli WT expand: -9; PostGolgi ctrl: 43*; PLAP act: 0.7

How did Cc1ccc(NC(=O)c2sc3ccccc3c2Cl)nc1 do in these assays?
HePTP inhibitor: -9; PostGolgi yeast: -1; Ecoli WT expand: -17; PostGolgi ctrl: 31*; PLAP act: 0.9

Results for NS(=O)(=O)c1ccc(NC(=O)c2c(Cl)cccc2Cl)cc1 ?
HePTP inhibitor: 104*

Results for O=C1NC(=S)N(c2ccccc2)C(=O)/C1=C/c1ccc(-c2ccc(Cl)c(C(=O)O)c2)o1 ?
HePTP inhibitor: 23

How did CCc1c(C)sc2nc(C(C)C)nc(SCC(=O)N3CCc4ccccc4C3)c12 do in these assays?
PostGolgi yeast: 0; Ecoli WT expand: -21; PostGolgi ctrl: 31*; PLAP act: 1.3

Bioassay records (PubChem BioAssay)
